Test results reported in ChEMBL document CHEMBL4028901, “Novel Antitubercular 6-Dialkylaminopyrimidine Carboxamides from Phenotypic Whole-Cell High Throughput Screening of a SoftFocus Library: Structure-Activity Relationship and Target Identification Studies” (J Med Chem, 2017).
Values after ≈ are worked out from the molar mass of the structure shown. Active and inactive are the calls of the source. The calls are words filed in the database; no cut-off is given here.

Key:
[1] = Binding affinity to Mycobacterium bovis BCG Rv3169; set-up: species or system Mycobacterium tuberculosis variant bovis BCG; conditions: read-out: Kd(app)
[2] = tested on: Mycobacterium tuberculosis variant bovis BCG; assay: Binding affinity to Mycobacterium bovis BCG Rv3169 using sepharose beads derivatized with 6-((3-aminopropyl)(benzyl)amino)-N-(4-(4-methylpiperazin-1-yl)phenyl)pyrimidine-4-carboxamide by LC-MS/MS based chemoproteomics assay
Method in brief: (§1)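 BCG lysate (0.25 mg) pre-incubated with compound or DMSO, then bound to probe-derivatized sepharose beads (0.04 mM) for 1 h at 4 °C. Six compound concentrations used, top 30 μM with 1:4 steps. Includes vehicle duplicates and rebinding duplicates to measure depletion. Bound proteins eluted and quantified by TMT LC-MS/MS. Apparent Kd corrected for depletion by the beads.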

[3] = Binding affinity to Mycobacterium bovis BCG Rv3768; set-up: species or system Mycobacterium tuberculosis variant bovis BCG; conditions: read-out: Kd(app)
[4] = tested on: Mycobacterium tuberculosis variant bovis BCG; assay: Binding affinity to Mycobacterium bovis BCG Rv3768 using sepharose beads derivatized with 6-((3-aminopropyl)(benzyl)amino)-N-(4-(4-methylpiperazin-1-yl)phenyl)pyrimidine-4-carboxamide by LC-MS/MS based chemoproteomics assay; method in brief: as §1
[5] = tested on: Mycobacterium tuberculosis; assay: Antibacterial activity against GFP-fused Mycobacterium tuberculosis H37RvMA expressing QcrB mutant grown in 7H9/GLU/ADC medium measured on day 7 and day 14 post inoculation by fluorescence plate reader assay; type: functional
Method in brief: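 Mtb::gfp strains (H37RvMa::pMSP12GFP background), two-fold dilutions 20–0.039 µM in 7H9 with Tween-80, glycerol and ADC, or in GAST-Fe pH 6.6, at 5% final DMSO. Cultures grown to OD600 ~0.6 and diluted 1:500 (7H9) or 1:100 (GAST/Fe). […] Data normalised to rifampicin and DMSO controls; MIC90 taken from dose-response curves.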

Structure (SMILES): CN1CCN(c2ccc(NC(=O)c3cc(N(C)Cc4ccc(C(F)(F)F)cc4)ncn3)cc2)CC1
- Kd [1]: 610 to 690 nM
- Activity [2]: Active
- Kd [3]: 2100 to 3800 nM
- Activity [4]: Active

Structure (SMILES): O=C(Nc1ccccc1)c1ccc(=O)n(Cc2ccc(F)cc2)c1
- Activity [2]: inactive
- Activity [4]: inactive

Structure (SMILES): COc1ccc(NC(=O)c2cc(N(C)Cc3ccccc3)ncn2)cc1
- MIC99 [5]: 20 µM (≈ 6.97 µg/mL)
